Results from ChEMBL document CHEMBL3120088, “Discovery of selective small molecule type III phosphatidylinositol 4-kinase alpha (PI4KIIIα) inhibitors as anti hepatitis C (HCV) agents” (J Med Chem, 2014).
Activity calls are given as the source filed them. The calls are words filed in the database; no cut-off is given here.

How the values were obtained:
[1] = biological target: T1, Phosphatidylinositol 4-kinase alpha (Homo sapiens, UniProt P42356); test: Inhibition of GST-tagged PI4K-alpha (1 to 2044) (unknown origin) using D-myo-phosphatidylinositol as substrate preincubated for 30 mins followed by substrate addition measured after 180 mins by luminescence assay
Target sequence in this assay (P42356 whole entry): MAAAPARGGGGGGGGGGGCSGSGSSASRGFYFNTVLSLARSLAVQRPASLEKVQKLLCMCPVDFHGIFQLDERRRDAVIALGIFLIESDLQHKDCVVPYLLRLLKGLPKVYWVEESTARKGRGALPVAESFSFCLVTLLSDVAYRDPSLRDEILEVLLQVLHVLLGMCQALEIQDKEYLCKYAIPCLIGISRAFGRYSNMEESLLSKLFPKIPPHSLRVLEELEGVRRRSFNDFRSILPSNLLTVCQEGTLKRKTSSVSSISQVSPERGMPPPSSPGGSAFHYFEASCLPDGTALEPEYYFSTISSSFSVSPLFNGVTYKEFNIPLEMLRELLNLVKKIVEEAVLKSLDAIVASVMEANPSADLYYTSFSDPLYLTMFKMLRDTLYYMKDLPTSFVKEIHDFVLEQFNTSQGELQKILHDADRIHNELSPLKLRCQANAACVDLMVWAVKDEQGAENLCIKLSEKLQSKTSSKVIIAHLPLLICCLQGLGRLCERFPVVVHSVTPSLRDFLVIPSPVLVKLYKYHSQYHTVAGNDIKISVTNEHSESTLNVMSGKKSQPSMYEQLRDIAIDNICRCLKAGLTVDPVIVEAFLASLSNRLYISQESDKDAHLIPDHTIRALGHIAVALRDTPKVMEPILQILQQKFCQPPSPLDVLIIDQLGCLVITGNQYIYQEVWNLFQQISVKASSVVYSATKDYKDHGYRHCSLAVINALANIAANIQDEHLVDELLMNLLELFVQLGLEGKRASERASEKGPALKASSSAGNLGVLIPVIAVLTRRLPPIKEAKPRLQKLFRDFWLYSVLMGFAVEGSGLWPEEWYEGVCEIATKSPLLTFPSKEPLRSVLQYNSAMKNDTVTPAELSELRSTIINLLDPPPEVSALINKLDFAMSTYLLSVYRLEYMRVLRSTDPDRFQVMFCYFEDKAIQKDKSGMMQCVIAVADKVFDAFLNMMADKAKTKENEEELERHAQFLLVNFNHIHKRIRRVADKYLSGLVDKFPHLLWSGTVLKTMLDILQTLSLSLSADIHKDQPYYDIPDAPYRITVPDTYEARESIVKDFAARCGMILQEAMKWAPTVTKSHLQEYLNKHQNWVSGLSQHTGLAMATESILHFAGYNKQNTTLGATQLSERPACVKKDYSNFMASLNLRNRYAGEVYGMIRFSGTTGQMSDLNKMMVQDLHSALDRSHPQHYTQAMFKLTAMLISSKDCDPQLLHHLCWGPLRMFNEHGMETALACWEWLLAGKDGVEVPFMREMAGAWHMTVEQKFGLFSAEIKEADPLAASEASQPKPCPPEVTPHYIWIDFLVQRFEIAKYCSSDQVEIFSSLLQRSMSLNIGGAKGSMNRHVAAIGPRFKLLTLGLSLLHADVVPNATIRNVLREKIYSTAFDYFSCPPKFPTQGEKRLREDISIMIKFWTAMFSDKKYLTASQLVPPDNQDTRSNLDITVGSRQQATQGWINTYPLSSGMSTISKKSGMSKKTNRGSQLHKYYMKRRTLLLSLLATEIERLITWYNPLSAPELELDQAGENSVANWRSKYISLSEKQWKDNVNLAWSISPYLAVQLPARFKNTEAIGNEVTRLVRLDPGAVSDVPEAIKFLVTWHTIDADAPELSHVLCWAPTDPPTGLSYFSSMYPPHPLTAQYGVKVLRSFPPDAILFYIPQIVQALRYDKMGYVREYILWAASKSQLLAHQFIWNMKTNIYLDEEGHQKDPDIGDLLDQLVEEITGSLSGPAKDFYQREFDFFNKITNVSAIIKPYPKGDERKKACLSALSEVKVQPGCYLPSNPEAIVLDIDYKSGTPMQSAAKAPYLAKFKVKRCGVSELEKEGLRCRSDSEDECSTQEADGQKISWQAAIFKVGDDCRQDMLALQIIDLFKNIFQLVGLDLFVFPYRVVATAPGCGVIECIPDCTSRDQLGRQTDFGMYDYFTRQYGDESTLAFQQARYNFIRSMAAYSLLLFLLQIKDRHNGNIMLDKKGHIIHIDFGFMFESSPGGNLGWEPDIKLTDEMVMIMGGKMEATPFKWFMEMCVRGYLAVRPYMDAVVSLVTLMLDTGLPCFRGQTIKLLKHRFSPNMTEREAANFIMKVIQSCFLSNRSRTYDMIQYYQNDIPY

[2] = Inhibition of PI3Kbeta (1 to 1070)/6xHis-tagged p85 (1 to 724) (unknown origin) using diC8-PIP2 as substrate preincubated for 30 mins followed by substrate addition measured after 45 to 60 mins; design: species or system Homo sapiens
[3] = tested on: Hepatitis C virus; test: Antiviral activity against Hepatitis C virus genotype 1a expressed in ET cells after 48 hrs by luciferase reporter gene assay; format: functional, organism-based, Hepacivirus hominis, subtype 1a
[4] = Inhibition of PI3Kdelta (1 to 1044)/6xHis-tagged p85 (1 to 724) (unknown origin) using diC8-PIP2 as substrate preincubated for 30 mins followed by substrate addition measured after 45 to 60 mins; design: species or system Homo sapiens
[5] = biological target: Phosphatidylinositol 4,5-bisphosphate 3-kinase catalytic subunit gamma isoform (Homo sapiens, UniProt P48736)
[6] = tested on: Hepatitis C virus; test: Antiviral activity against Hepatitis C virus genotype 1b expressed in ET cells after 48 hrs by luciferase reporter gene assay; format: functional, organism-based, Hepacivirus hominis
[7] = Inhibition of 6xHis-tagged PI4K-beta (13 to 828) 316 to 330 deletion mutant (unknown origin) using D-myo-phosphatidylinositol as substrate preincubated for 30 mins followed by substrate addition measured after 180 mins by luminescence assay; design: species or system Homo sapiens
[8] = Inhibition of PI3Kalpha (1 to 1068)/6xHis-tagged p85 (1 to 724) (unknown origin) using diC8-PIP2 as substrate preincubated for 30 mins followed by substrate addition measured after 45 to 60 mins; design: species or system Homo sapiens
[9] = Half life in Sprague-Dawley rat at 5 mg/kg, po; format: ADME, organism-based; design: dose 5 mg/kg, route oral; details: Sprague-Dawley, in vivo
How it was run: (§1)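 Rats were given a single dose of compound formulated in DMSO/cyclodextrin, either intravenously at 1 mg/kg or orally at 5 mg/kg. Each parameter comes from the matching route arm. Dose-normalized AUC is expressed as h kg ng mL⁻¹ mg⁻¹.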

[10] = Cmax in Sprague-Dawley rat at 5 mg/kg, po; format: ADME, organism-based; design: dose 5 mg/kg, route oral; details: Sprague-Dawley, in vivo; how it was run: as §1
[11] = Oral bioavailability in Sprague-Dawley rat at 5 mg/kg; format: ADME, organism-based; details: Sprague-Dawley, in vivo; how it was run: as §1
[12] = AUC in Sprague-Dawley rat at 5 mg/kg, po; format: ADME, organism-based; design: dose 5 mg/kg, route oral; details: plasma; how it was run: as §1
[13] = Tmax in Sprague-Dawley rat at 5 mg/kg, po; format: ADME, organism-based; design: dose 5 mg/kg, route oral; details: Sprague-Dawley, in vivo; how it was run: as §1
[14] = tested on: Hepatitis C virus; test: Antiviral activity against Hepatitis C virus genotype 2a expressed in human Huh-7 Lunet cells after 48 hrs by luciferase reporter gene assay; format: functional, organism-based, Hepacivirus hominis; details: Hepatitis C virus, genotype 2a, Huh-7, 48 h
[15] = biological target: T1, Phosphatidylinositol 4-kinase alpha; test: Competitive inhibition of GST-tagged PI4K-alpha (1 to 2044) (unknown origin) in presence of ATP
[16] = Hepatitis C virus, genotype 1b, ET, 48 h

Chain of Phosphatidylinositol 4,5-bisphosphate 3-kinase catalytic subunit gamma isoform (P48736 whole entry, canonical isoform): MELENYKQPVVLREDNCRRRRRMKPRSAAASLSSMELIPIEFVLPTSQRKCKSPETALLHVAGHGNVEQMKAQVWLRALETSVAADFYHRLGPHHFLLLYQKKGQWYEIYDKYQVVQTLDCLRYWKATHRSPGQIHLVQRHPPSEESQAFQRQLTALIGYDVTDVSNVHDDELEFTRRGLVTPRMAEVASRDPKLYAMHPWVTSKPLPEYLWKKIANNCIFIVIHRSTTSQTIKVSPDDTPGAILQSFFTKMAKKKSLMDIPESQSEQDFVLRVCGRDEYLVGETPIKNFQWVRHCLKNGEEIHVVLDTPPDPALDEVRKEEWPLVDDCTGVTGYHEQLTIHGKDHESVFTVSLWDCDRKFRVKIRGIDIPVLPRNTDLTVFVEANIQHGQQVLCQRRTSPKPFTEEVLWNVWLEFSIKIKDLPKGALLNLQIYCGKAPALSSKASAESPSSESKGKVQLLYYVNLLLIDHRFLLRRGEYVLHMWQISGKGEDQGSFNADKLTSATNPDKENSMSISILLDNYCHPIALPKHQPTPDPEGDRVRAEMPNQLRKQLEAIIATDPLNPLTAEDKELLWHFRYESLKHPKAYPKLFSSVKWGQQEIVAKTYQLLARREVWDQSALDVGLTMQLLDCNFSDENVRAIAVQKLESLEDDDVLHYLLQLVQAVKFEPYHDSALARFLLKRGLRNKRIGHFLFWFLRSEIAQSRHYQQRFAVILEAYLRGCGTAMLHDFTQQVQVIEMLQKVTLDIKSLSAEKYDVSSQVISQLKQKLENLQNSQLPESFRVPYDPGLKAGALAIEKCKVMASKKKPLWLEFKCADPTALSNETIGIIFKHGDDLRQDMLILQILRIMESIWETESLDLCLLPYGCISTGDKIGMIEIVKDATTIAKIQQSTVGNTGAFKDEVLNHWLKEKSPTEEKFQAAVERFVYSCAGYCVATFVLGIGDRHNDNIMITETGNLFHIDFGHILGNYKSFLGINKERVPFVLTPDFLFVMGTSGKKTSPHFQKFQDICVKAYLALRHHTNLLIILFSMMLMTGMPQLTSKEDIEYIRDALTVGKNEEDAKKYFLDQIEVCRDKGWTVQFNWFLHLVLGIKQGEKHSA

SMILES | IC50 [1] [nM] | pIC50 [2] | pIC50 [4] | IC50 [5] [nM] | pIC50 [7] | pIC50 [8] | IC50 [6, 16] [nM] | half-life [9] [h] | Cmax [10] [ng/mL] | bioavailability [11] [%] | AUC [12] [ng·h/mL] | Tmax [13] [h] | EC50 [14] [nM] | EC50 ([3]; Hepatitis C virus, subtype 1a, ET, 48 h) [nM] | inhibition [15] | EC50 [6, 16] [nM] | pIC50 ([3]; et) | pIC50 ([6]; et)
COc1ncc(-c2ccc3nc(N)n(-c4ccccc4C(F)(F)F)c(=O)c3c2)cc1S(=O)(=O)Nc1ccc(F)cc1F | 15.8 | 5 | 5.5 | 3160 | 5.8 |  |  |  |  |  |  |  |  |  |  |  | 7.7 | 8.5
COc1ncc(-c2ccc3nc(N)n(-c4ccccc4)c(=O)c3c2)cc1NS(=O)(=O)C(C)C | 126 | 5.3 | 6.7 | 501 | 5.9 | 6.4 | 31.6 |  |  |  |  |  |  |  |  |  |  | 
COc1ccc(-c2ccc3nc(N)n(-c4ccccc4)c(=O)c3c2)cc1NS(=O)(=O)c1ccc(F)cc1F | 316 | 4 | 5.4 | 316 | 6.8 | 5.8 | 31.6 |  |  |  |  |  |  |  |  |  |  | 
COc1ncc(-c2ccc3nc(N)n(-c4ccc(C(F)(F)F)cc4)c(=O)c3c2)cc1S(=O)(=O)Nc1ccc(F)cc1F | 50.1 | 4.6 | 6.4 | 398 | 5 | 6.1 | 10 |  |  |  |  |  |  |  |  |  |  | 
COc1ncc(-c2ccc3nc(N)n(C4CCOCC4)c(=O)c3c2)cc1S(=O)(=O)Nc1ccc(F)cc1F | 10 | 5.4 | 6.6 | 501 | 5.9 | 6.6 | 3.98 |  |  |  |  |  |  |  |  |  |  | 
COc1ncc(-c2ccc3nc(N)c(-c4ccccc4)cc3c2)cc1NS(=O)(=O)c1ccc(F)cc1F | 100 | 5.9 | 6.9 | 63.1 | 5.8 | 6.5 | 10 |  |  |  |  |  |  |  |  |  |  | 
COc1ncc(-c2ccc3nc(N)n(-c4ccccc4)c(=O)c3c2)cc1S(=O)(=O)Nc1ccc(F)cc1F | 6.31 | 4.9 | 6.3 | 1260 | 5.5 | 6 | 5.01 |  |  |  |  |  |  |  |  |  |  | 
COc1ncc(-c2cc3cc(-c4ccccc4)c(N)nc3cn2)cc1NS(=O)(=O)c1ccc(F)cc1F | 200 | 5.8 | 6.2 | 1260 | 5 | 5.7 | 158 |  |  |  |  |  |  |  |  |  |  | 
CCn1c(N)nc2ccc(-c3cnc(OC)c(S(=O)(=O)Nc4ccc(F)cc4F)c3)cc2c1=O | 39.8 | 6.4 | 6.8 | 158 | 6 | 6.9 | 20 |  |  |  |  |  |  |  |  |  |  | 
COc1ncc(-c2ccc3nc(N)n(-c4ccccc4C(C)C)c(=O)c3c2)cc1S(=O)(=O)Nc1ccc(F)cc1F | 31.6 | 4.8 | 5.6 | 1000 | 6 | 5.8 | 6.31 |  |  |  |  |  |  |  |  |  |  | 
COc1ncc(-c2ccc3nc(N)n(-c4cccc(C(F)(F)F)c4)c(=O)c3c2)cc1S(=O)(=O)Nc1ccc(F)cc1F | 50.1 | 5 | 6 | 1580 | 5.1 | 6 | 79.4 |  |  |  |  |  |  |  |  |  |  | 
COc1ncc(-c2ccc3nc(N)c(-c4ccc(N5CCOCC5)cc4)cc3c2)cc1NS(=O)(=O)c1ccc(F)cc1F | 39.8 | 5 | 6.2 | 631 | 5.5 | 5.6 |  | 2.39 | 1390 | 38 | 5000 | 0.67 | 20 | 31.6 | Active | 3.98 |  | 
COc1ncc(-c2ccc3nc(N)n(-c4ccccc4)c(=O)c3c2)cc1N(C)S(=O)(=O)c1ccc(F)cc1F | 3980 | 4.5 | 4.8 | 3980 | 5 | 5.5 | > 2000 |  |  |  |  |  |  |  |  |  |  | 
COc1ncc(-c2cnc3nc(N)c(-c4ccccc4)cc3c2)cc1NS(=O)(=O)c1ccc(F)cc1F | 631 | 6 | 5.7 | 6310 | 5.4 | 5.3 | 126 |  |  |  |  |  |  |  |  |  |  | 
COc1ncc(-c2ccc3nc(N)n(-c4ccccc4)c(=O)c3c2)cc1NS(=O)(=O)c1ccc(C)cc1 | 15.8 | 5.6 | 8 |  | 6.2 | 7.3 | 3.16 |  |  |  |  |  |  |  |  |  |  | 
COc1ncc(-c2ccc3nc(N)n(-c4ccccc4C)c(=O)c3c2)cc1S(=O)(=O)Nc1ccc(F)cc1F | 10 | 5.7 | 6.7 | 316 | 6.1 | 6.5 | 2.51 |  |  |  |  |  |  |  |  |  |  | 
COc1ncc(-c2ccc3nc(N)c(-c4ccccc4)cc3n2)cc1NS(=O)(=O)c1ccc(F)cc1F | 7940 | 4.2 | 4.9 | 25100 | 5 | 4.2 | > 5010 |  |  |  |  |  |  |  |  |  |  | 
COc1ncc(-c2ccc3nc(N)n(-c4ccccc4)c(=O)c3c2)cc1NS(C)(=O)=O | 20 | 5.3 | 6.6 | 794 | 6.1 | 6.4 | 20 |  |  |  |  |  |  |  |  |  |  | 

Compounds with a lower IC50 [1], results first:

IC50 [1] [nM] | pIC50 [2] | pIC50 [4] | IC50 [5] [nM] | pIC50 [7] | pIC50 [8] | IC50 [6, 16] [nM] | half-life [9] [h] | Cmax [10] [ng/mL] | bioavailability [11] [%] | AUC [12] [ng·h/mL] | Tmax [13] [h] | EC50 [14] [nM] | EC50 ([3]; Hepatitis C virus, subtype 1a, ET, 48 h) [nM] | inhibition [15] | EC50 [6, 16] [nM] | SMILES | pIC50 ([3]; et) | pIC50 ([6]; et)
3.98 | 6.3 | 7.3 | 50.1 | 6.4 | 7.1 | 1.26 |  |  |  |  |  |  |  |  |  | COc1ncc(-c2ccc3nc(N)n(-c4ccccc4)c(=O)c3c2)cc1NS(=O)(=O)c1cccc(C)c1 |  | 
1 | 6.3 | 7.6 | 50.1 | 7.5 | 6.6 | 0.631 |  |  |  |  |  |  |  |  |  | COc1ncc(-c2ccc3nc(N)n(-c4ccccc4)c(=O)c3c2)cc1NS(=O)(=O)c1ccc(C#N)cc1 |  | 
0.794 | 5.3 | 6.4 |  | 7.5 | 6.7 | 15.8 |  |  |  |  |  |  |  |  |  | Nc1ncc(-c2ccc3nc(N)n(-c4ccccc4)c(=O)c3c2)cc1NS(=O)(=O)c1ccc(F)cc1F |  | 
1.58 | 7 | 8.2 | 3.98 | 7.2 | 8.2 | 0.501 | 6.7 | 3580 | 60 | 60200 | 6 |  |  |  |  | COc1ncc(-c2ccc3nc(N)n(-c4ccccc4)c(=O)c3c2)cc1NS(=O)(=O)c1ccc(F)cc1F |  | 
1 | 6.4 | 7.6 | 39.8 | 6.8 | 7.2 | 0.398 |  |  |  |  |  |  |  |  |  | COc1ncc(-c2ccc3nc(N)n(-c4ccccc4)c(=O)c3c2)cc1NS(=O)(=O)c1ccccc1C |  | 
2.51 | 6.3 | 7.7 |  | 6.7 | 7.3 | 0.501 |  |  |  |  |  |  |  |  |  | COc1ncc(-c2ccc3nc(N)n(-c4ccccc4)c(=O)c3c2)cc1NS(=O)(=O)c1ccccc1 |  | 
0.316 | 7 | 8.5 | 6.31 | 7.4 | 8.4 | 1 |  |  |  |  |  |  |  |  |  | COc1ncc(-c2ccc3nc(N)n(-c4ccccc4)c(=O)c3c2)cc1NS(=O)(=O)c1cccnc1 |  | 
5.01 | 6.7 | 7.8 | 7.94 | 6.9 | 7.1 | 15.8 |  |  |  |  |  |  |  |  |  | COc1ncc(-c2ccc3nc(N)c(-c4ccccc4)nc3c2)cc1NS(=O)(=O)c1ccc(F)cc1F |  | 
1.58 | 8.7 | 8.9 | 2.51 | 7.7 | 8.9 |  |  |  |  |  |  |  |  |  |  | COc1ncc(-c2ccc3ncnc(N4CCOCC4)c3c2)cc1NS(=O)(=O)c1ccc(F)cc1F |  | 
